Assay results taken from ChEMBL document CHEMBL4513216, “Probing the Open Global Health Chemical Diversity Library for Multistage-Active Starting Points for Next-Generation Antimalarials” (ACS Infect Dis, 2020).

Assay: Toxicity liver stage against HepG2, at 10uM
Assay type: cell-based
Set-up: test concentration 10 uM, cell line HepG2-A16-CD81EGFP
Conditions: human, HepG2-A16-CD81EGFP cells; read-out: INHIBITION
In short: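 Uninfected HepG2-A16-CD81EGFP cells, 3 × 10^3 per well, 1536-well, plated on prespotted compound at 10 μM final, parasite-free screening media added to match infected plates; puromycin 10 μM positive, DMSO 0.5% negative; run in parallel with 48 h PbLuc assay at 37 °C, 5% CO2; viability by CellTiter-Glo luminescence, normalized to controls.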

Cn1c(=O)c2c(c3ccccc31)OC(C)(C)CC2
cytotoxicity at 10 µM: 17.8%

CN(C)C(CNC(=O)c1nc(N2CCOCC2)ncc1Cl)c1ccco1 (stereo not given)
cytotoxicity at 10 µM: 7.96%

Cn1nnc(NCc2ccccc2OCc2ccc(Cl)cc2)n1
cytotoxicity at 10 µM: 2.71%

COc1ccc(CN2CCCCCC2c2cccs2)c(O)c1 (stereo not given)
cytotoxicity at 10 µM: 3.6%

Cn1ccnc1SC1CCc2ccccc2NC1=O (stereo not given)
cytotoxicity at 10 µM: -8.75%

CN(C)C(CNc1c(NCc2ccco2)c(=O)c1=O)c1ccccc1 (stereo not given)
cytotoxicity at 10 µM: 5.16%

CN(C)CC1CSCCCN1C(=O)c1cccc(C(F)(F)F)c1 (stereo not given)
cytotoxicity at 10 µM: -5.03%

CC(=O)N1Cc2nccn2CC(CNC(=O)c2cnccn2)C1 (stereo not given)
cytotoxicity at 10 µM: -144%

CCS(=O)(=O)N1CCCC2(CCCN2C(=O)c2cscn2)C1 (stereo not given)
cytotoxicity at 10 µM: 8.25%

Cn1ccnc1C(=O)NCc1cc(=O)n2c(n1)CN(CC1CC1)CCC2
cytotoxicity at 10 µM: 13.8%

O=C(c1ccsc1)N1CCc2onc(CN3CCOCC3)c2C1
cytotoxicity at 10 µM: 5.07%

CCOCC(=O)N1CC[C@H]2OCC[C@@H](c3nnc(C)o3)[C@H]2C1
cytotoxicity at 10 µM: 12%

O=C(CSC1CCc2ccccc2NC1=O)NCCc1ccc(O)cc1 (stereo not given)
cytotoxicity at 10 µM: -4.25%

CC(C)NC(=O)C1CN(C(N)=O)Cc2ccnn2C1 (stereo not given)
cytotoxicity at 10 µM: -8.68%

CC(C)N1CCN(C(=O)c2[nH]nnc2Nc2ccccc2F)CC1
cytotoxicity at 10 µM: 6.36%

CCc1cc(=O)n(CC(=O)N2CCCC2)c(-c2ccccc2)n1
cytotoxicity at 10 µM: 7.25%

CCn1cc(-c2nn3c(C(F)(F)F)nnc3s2)c(C)n1
cytotoxicity at 10 µM: 13.5%

CC(CNC(=O)c1cc(C2CC2)nc2c1cnn2C)Cn1cccn1 (stereo not given)
cytotoxicity at 10 µM: 3.49%

Cc1ccc(-c2noc(C3CCN3C(=O)c3ccc(=O)[nH]n3)n2)s1 (stereo not given)
cytotoxicity at 10 µM: 7.53%

COc1ccc(CCc2nnc(NC(=O)C3CC34CCC4)s2)cc1OC (stereo not given)
cytotoxicity at 10 µM: -0.095%

Cc1nn(C)c(C)c1-c1ccc(=O)n(C(C)C(=O)NC(C)(C)C)n1 (stereo not given)
cytotoxicity at 10 µM: 5.75%

CC(=O)N1CCC(Cc2nccnc2-c2ccnn2C)CC1
cytotoxicity at 10 µM: -7.3%

O=C(O)c1ccc(=O)n(CC(c2ccc(Cl)cc2)N2CCOCC2)c1 (stereo not given)
cytotoxicity at 10 µM: 2.91%

CCNC(=O)Nc1ncc(-c2cccnc2)s1
cytotoxicity at 10 µM: 14.6%

Cc1ncc(CNC(=O)CCc2c(C)noc2C)c(C2CCCN2C)n1 (stereo not given)
cytotoxicity at 10 µM: -8.86%

CC(C)OCCS(=O)(=O)N1CCN(Cc2cccn2C)CC1
cytotoxicity at 10 µM: -17.3%

O=C(NCc1ccnc(OCC(F)(F)F)c1)NCC1COCCO1 (stereo not given)
cytotoxicity at 10 µM: 1.81%

CC(C(=O)N1CCCC1)S(=O)(=O)Cc1noc(C(C)(C)C)n1 (stereo not given)
cytotoxicity at 10 µM: -1.1%

Cc1nccc(CNC(=O)NC(c2ncc(C)s2)C2CC2)n1 (stereo not given)
cytotoxicity at 10 µM: -0.898%

CCOCCN1CCN(c2ncccc2C#N)CC1CC (stereo not given)
cytotoxicity at 10 µM: 5.94%

O=C(NCC1CCS(=O)(=O)C1)N(Cc1ccccn1)C1CC1 (stereo not given)
cytotoxicity at 10 µM: -129%

CC(=O)N1CCC(NC(=O)Cc2nc3nc(C)cc(C)n3n2)CC1
cytotoxicity at 10 µM: 8.52%

O=C(Nc1ccccn1)c1ccc(F)c(S(=O)(=O)NC2CC2)c1
cytotoxicity at 10 µM: 4.37%

NC(=O)NC(=O)C(c1ccccc1)N1CCN(Cc2ccsc2)CC1 (stereo not given)
cytotoxicity at 10 µM: 1.94%

O=C1CCCN1Cc1ccc(C(=O)N2CCCC2c2cccs2)cc1 (stereo not given)
cytotoxicity at 10 µM: 3.78%

CN(C)C1Cc2ccccc2N(S(=O)(=O)c2cccc(C#N)c2)C1 (stereo not given)
cytotoxicity at 10 µM: 9.89%

CCNC(=O)Cc1ccc(NC(=O)NC(CC)c2ccncc2)cc1 (stereo not given)
cytotoxicity at 10 µM: -3%

O=C(c1cc(Cl)c2c(c1)OCO2)N1CCN(c2cnccn2)CC1
cytotoxicity at 10 µM: 6.76%

Cc1ccccc1C(=O)NCC(O)c1ccc(F)c(F)c1 (stereo not given)
cytotoxicity at 10 µM: -10.1%

Cc1ccccc1-c1cc(NC(=O)NC2CC2)n(CCO)n1
cytotoxicity at 10 µM: 8.09%

CCN(CC)c1ccc(NS(=O)(=O)c2cnn(CC)c2)cn1
cytotoxicity at 10 µM: 3.07%

c1ccc2c(N3CCOC(Cn4cccn4)C3)ncnc2c1 (stereo not given)
cytotoxicity at 10 µM: -1.04%

Cc1cc(F)ccc1-n1cc(O)c(C(=O)NCC2(O)CCC2)n1
cytotoxicity at 10 µM: 0.477%

O=C(c1ccncc1)N1CCN(C(=O)c2coc3ccccc23)CC1
cytotoxicity at 10 µM: 4.27%

CC1(C(=O)NCCN2CCCCC2)CCCN1C(=O)c1ccccc1 (stereo not given)
cytotoxicity at 10 µM: -6.44%

CC(NC(=O)Nc1nnc(-c2ccccn2)s1)C(=O)OC(C)(C)C (stereo not given)
cytotoxicity at 10 µM: -6.87%

Cc1ccc(-c2ncc(CN3CCOC(c4ccco4)C3)s2)o1 (stereo not given)
cytotoxicity at 10 µM: 4.37%

CN(C)CC(NC(=O)c1ccn(C)c(=O)c1)c1ccccc1 (stereo not given)
cytotoxicity at 10 µM: -5.85%

CSc1ccc(NC(=O)COCc2ccccc2)nc1
cytotoxicity at 10 µM: 7.01%

CN(Cc1ccncc1)C(CO)c1cccc(Br)c1 (stereo not given)
cytotoxicity at 10 µM: 15.4%

CN(C)C(=O)CN1CCN(c2cc(N3CCCC3CO)ncn2)CC1 (stereo not given)
cytotoxicity at 10 µM: -1.49%

CS(=O)(=O)NCCc1cccc2cccnc12
cytotoxicity at 10 µM: 18.3%

CS(=O)(=O)N1CCN(C(=O)c2[nH]c3ccc(Cl)cc3c2Cl)CC1
cytotoxicity at 10 µM: 24.6%

O=C(NCCc1nncn1C1CC1)c1cnn(Cc2ccccc2)c1
cytotoxicity at 10 µM: -2.36%

CC(C)c1ocnc1C(=O)N1CCC(=O)Nc2cccnc21
cytotoxicity at 10 µM: 1.15%

Cc1cc(C)c(CNC(=O)NCc2nnc3n2CCCCC3)c(=O)[nH]1
cytotoxicity at 10 µM: -1.34%

Cc1noc(CNc2ccccc2N2CCCCC2)n1
cytotoxicity at 10 µM: -25.4%

COC(=O)c1cccc(S(=O)(=O)NC(=O)c2ccccc2F)c1
cytotoxicity at 10 µM: 5.79%

CCCn1c(O)nnc1SCC1OCCc2ccccc21 (stereo not given)
cytotoxicity at 10 µM: 4.32%

CC(C)CC(C(=O)N1CCCSCC1)N1CCCCC1=O (stereo not given)
cytotoxicity at 10 µM: -11%

NC(=O)C1CCN(Cc2cccc(NC(=O)c3ccsc3)c2)CC1
cytotoxicity at 10 µM: 18.7%

Cn1cnc(-c2nc(C(=O)NCC3CCCO3)c3ccccn23)c1 (stereo not given)
cytotoxicity at 10 µM: -109%

Cc1cccc(C(=O)N2CC[C@@H]3CN(c4ncccn4)CCO[C@@H]3C2)c1
cytotoxicity at 10 µM: -71.6%

CCN1C(=O)[C@]2(CC[C@@H]3CN(S(=O)(=O)CC(C)C)C[C@@H]32)N=C1C
cytotoxicity at 10 µM: -78.2%

Cn1cc(C[C@H]2[C@@H](O)CCN2C(=O)c2ccc[nH]2)cn1
cytotoxicity at 10 µM: -71.2%

CCc1ccc(CN(C)c2ccc(-c3nc(COC)no3)cn2)nc1
cytotoxicity at 10 µM: -2.68%

Cc1n[nH]c(SCC(=O)N[C@@H](C)C(N)=O)n1
cytotoxicity at 10 µM: 8.07%

O=C(CC1COCCN1)N1CCC(N2CCc3ccccc3C2)CC1 (stereo not given)
cytotoxicity at 10 µM: -176%

CN(C)c1nc2c(c(=O)[nH]1)CCN(C(=O)c1ccc(=O)[nH]c1)C2
cytotoxicity at 10 µM: 10.2%

Cc1ccc(-c2cnnc(NCC3(N4CCOCC4)CCCC3)n2)o1
cytotoxicity at 10 µM: -6.79%

Cc1nnc(CN(CCc2ccccc2)C2CCN(C)CC2)s1
cytotoxicity at 10 µM: 0.219%

CCn1nc(C)c(C(=O)N2C[C@@H](CN(C)C)[C@@H](CO)C2)c1C
cytotoxicity at 10 µM: 0.44%

C=C(C)COc1cccc(CN(CC)Cc2noc(C)n2)c1
cytotoxicity at 10 µM: -12%

COc1cccc2c1OCC(CNC(=O)Cn1ccnc1C)C2 (stereo not given)
cytotoxicity at 10 µM: -150%

CC[C@H]1COCCN1C(=O)c1ccc(OC)c(N2CCOCC2)c1
cytotoxicity at 10 µM: 3.89%

CCCn1c(C)c(CC(=O)NC(C)(C)CO)c2c1CC(C)(C)CC2=O
cytotoxicity at 10 µM: -8.97%

CCc1nc(C)c(CN2CCN(c3ncnc4c(C)csc34)CC2)[nH]1
cytotoxicity at 10 µM: 17.6%

Cc1cccc(C(C(=O)N2CC(c3ccccn3)C2)N(C)C)c1 (stereo not given)
cytotoxicity at 10 µM: -13.1%

Cc1ccc(CN2CCC(Cc3nnc(CO)n3C)CC2)cc1C
cytotoxicity at 10 µM: 5.19%

COc1ccc(F)c(CN2CCCC(O)(CNC3CCCCC3)C2=O)c1 (stereo not given)
cytotoxicity at 10 µM: 8.28%

Cc1[nH]c(=O)[nH]c(=O)c1CN1CCCC(CCc2ccc(F)c(F)c2)C1 (stereo not given)
cytotoxicity at 10 µM: 1.4%

CN(CCCc1nccn1C)C(=O)C1CCN(C(=O)C2CCC2)CC1
cytotoxicity at 10 µM: -7.12%

Cc1cncc(C(=O)N2CCCC(O)(CN3CCCC3)C2)c1 (stereo not given)
cytotoxicity at 10 µM: 10.1%

COc1cc2cc(C(=O)NC(C)C(=O)O)n(C)c2c(OC)c1OC (stereo not given)
cytotoxicity at 10 µM: -162%

Cc1nc2c(c(=O)n1C)CCN(C(=O)CCc1ccccn1)CC2
cytotoxicity at 10 µM: 14%

CC(C)n1cnnc1CN(C)C(=O)C1CCCN(CC(N)=O)C1 (stereo not given)
cytotoxicity at 10 µM: 1.05%

CC(C)NC(=O)[C@@H]1C[C@H](N)CN1C(=O)c1cc2c([nH]c1=O)CCCC2
cytotoxicity at 10 µM: 10.5%

COc1ccc2c(c1)OCC(CNC(=O)c1ccncc1)C2 (stereo not given)
cytotoxicity at 10 µM: -8.63%

CS(=O)(=O)N1CCCC(C(=O)Nc2cnn(COCC(F)(F)F)c2)C1 (stereo not given)
cytotoxicity at 10 µM: -11.5%

CNc1cc(C2CCCN2C(=O)c2ccc3oc(=O)n(C)c3c2)ccn1 (stereo not given)
cytotoxicity at 10 µM: 1.68%

Cc1cncc(C2CCCN(C(=O)c3cccn3C)C2)n1 (stereo not given)
cytotoxicity at 10 µM: 2.14%

CC(NC(=O)NCc1cccc(F)c1)(C(=O)O)c1ccco1 (stereo not given)
cytotoxicity at 10 µM: -3.33%

COc1c(CNCc2ccc3c(c2)OCO3)c(C(C)C)nn1C
cytotoxicity at 10 µM: 0.745%

CC(C)c1nn(C)c(N2CCOCC2)c1CNC(C)c1ccco1 (stereo not given)
cytotoxicity at 10 µM: -5.93%

Cc1cc(C(=O)N2CCCC2c2noc(C(C)C)n2)c(C)o1 (stereo not given)
cytotoxicity at 10 µM: -3.54%

CC(C)c1ccc(OCCC(=O)N2CCCC(C(N)=O)C2)cc1 (stereo not given)
cytotoxicity at 10 µM: -11.7%

Cc1cc(C)n(CC2CCCCN2C(=O)CCc2ccncc2)n1 (stereo not given)
cytotoxicity at 10 µM: 2.1%

Cc1ccc(NC2CCN(C(=O)COc3cccc(F)c3)CC2)nn1
cytotoxicity at 10 µM: 3.11%

COCCOc1ccccc1C(=O)NCCN(C)C(C)C
cytotoxicity at 10 µM: 0.449%

Cc1cnc(CN2CCCC2c2noc(C)n2)cn1 (stereo not given)
cytotoxicity at 10 µM: 3.78%

CCC(CC)NC(=O)Cn1nc(C)nc1-c1ccccc1
cytotoxicity at 10 µM: -7.22%

Cc1cc(C(=O)N2CCCC(n3cncn3)C2)c(C)n1C1CC1 (stereo not given)
cytotoxicity at 10 µM: -3.32%

CCn1c(C)nnc1CN(C)C1CCN(CCc2ccncc2)C1 (stereo not given)
cytotoxicity at 10 µM: 3.97%

COCCNC(=O)C(C)N1CCN(C)CC1 (stereo not given)
cytotoxicity at 10 µM: -1.21%

CC(C)CCN1CCC2(CCCN(c3nncs3)C2)C1 (stereo not given)
cytotoxicity at 10 µM: -139%

O=C(c1ccno1)N1CC[C@@H]2O[C@H](COCCN3CCCC3)CC[C@@H]21
cytotoxicity at 10 µM: -79.1%

O=C(N1CCCC1)N1CC[C@H]2OCC[C@@]2(COc2ncccc2F)C1
cytotoxicity at 10 µM: -151%

Cc1nc(N2CCCC2)nc2c1CCN(Cc1ccsc1)CC2
cytotoxicity at 10 µM: -106%

CN(C)[C@@H]1CCN(C(=O)CC2CC2)[C@H]1Cc1cnn(C)c1
cytotoxicity at 10 µM: -67.3%

CC(=Cc1ccccc1)CNCc1cccc(C(N)=O)c1
cytotoxicity at 10 µM: 6.03%
